Reference: ChEMBL document CHEMBL1127432, “Synthesis, in vitro biological stability, and anti-HIV activity of 5-halo-6-alkoxy(or azido)-5,6-dihydro-3'-azido-3'-deoxythymidine diastereomers as potential prodrugs to 3'-azido-3'-deoxythymidine (AZT)” (J Med Chem, 1994)

Tested on: CCRF-CEM
Assay: Inhibitory concentration (cytotoxic activity) which results in a 50% survival of […]
Format: functional, cell-based
Conditions: Homo sapiens
How it was run: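 Cytotoxicity run in the NCI AIDS screening program on CEM T4 lymphocytes alongside the anti-HIV test. IC50 = drug concentration giving 50% survival of uninfected untreated control cells. AZT control tested concurrently.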
With `CC1(Cl)C(=O)NC(=O)N([C@H]2C[C@H](N=[N+]=[N-])[C@@H](CO)O2)C1N=[N+]=[N-]` (some centres not stated) the IC50 was 350 µM.
`CO[C@@H]1N(C2CC(N=[N+]=[N-])C(CO)O2)C(=O)NC(=O)[C@@]1(C)I` (some centres not stated) showed an IC50 of 6.42 µM.
Compound `CO[C@H]1N(C2CC(N=[N+]=[N-])C(CO)O2)C(=O)NC(=O)[C@]1(C)Br` (some centres not stated) has an IC50 of 17.2 µM.
For `CO[C@H]1N([C@H]2C[C@H](N=[N+]=[N-])[C@@H](CO)O2)C(=O)NC(=O)C1(C)Cl` (some centres not stated), the IC50 was over 890 µM.
With `CO[C@@H]1N(C2CC(N=[N+]=[N-])C(CO)O2)C(=O)NC(=O)[C@@]1(C)Br` (some centres not stated) the IC50 was 42.5 µM.
Compound `CO[C@H]1N(C2CC(N=[N+]=[N-])C(CO)O2)C(=O)NC(=O)[C@]1(C)I` (some centres not stated) has an IC50 of 18.7 µM.
`CCO[C@@H]1N(C2CC(N=[N+]=[N-])C(CO)O2)C(=O)NC(=O)[C@@]1(C)Br` (some centres not stated) showed an IC50 of 22.2 µM.
In the case of `CC1(Br)C(=O)NC(=O)N([C@H]2C[C@H](N=[N+]=[N-])[C@@H](CO)O2)C1N=[N+]=[N-]` (some centres not stated), the IC50 is reported as 176 µM.

Tested on: not listed separately
Assay: Regeneration of the 5,6-Olefinic bond was measured as percent of 3''-azido-3''-deoxythymidine (AZT) formed upon incubation with Glutathione for 30 min at 37 degree C
Format: functional
Conditions: not given
How it was run: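 Compound incubated with reduced glutathione at a compound:GSH mole ratio of 1:2 (1:5 for some analogs) in phosphate buffer pH 7.4 at 37 °C, for times up to 24 h. AZT formed quantified by HPLC, UV 230 nm (dihydro compound) and 265 nm (AZT), water:methanol 7:3 eluent.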
`CO[C@@H]1N(C2CC(N=[N+]=[N-])C(CO)O2)C(=O)NC(=O)[C@@]1(C)Cl` (some centres not stated) showed an AZT formation of 0%.
For `CO[C@H]1N(C2CC(N=[N+]=[N-])C(CO)O2)C(=O)NC(=O)[C@@]1(C)Cl` (some centres not stated), the AZT formation was 0%.
With `CO[C@@H]1N(C2CC(N=[N+]=[N-])C(CO)O2)C(=O)NC(=O)[C@@]1(C)I` (some centres not stated) the AZT formation was 100%.
Compound `CO[C@H]1N(C2CC(N=[N+]=[N-])C(CO)O2)C(=O)NC(=O)[C@]1(C)Br` (some centres not stated) has an AZT formation of 80%.
In the case of `CO[C@H]1N(C2CC(N=[N+]=[N-])C(CO)O2)C(=O)NC(=O)[C@]1(C)Cl` (some centres not stated), the AZT formation is reported as 0%.
`CO[C@@H]1N(C2CC(N=[N+]=[N-])C(CO)O2)C(=O)NC(=O)[C@@]1(C)Br` (some centres not stated) gave an AZT formation of 77%.
In the case of `CO[C@H]1N(C2CC(N=[N+]=[N-])C(CO)O2)C(=O)NC(=O)[C@]1(C)I` (some centres not stated), the AZT formation is reported as 100%.
`CCO[C@@H]1N(C2CC(N=[N+]=[N-])C(CO)O2)C(=O)NC(=O)[C@@]1(C)Br` (some centres not stated) showed an AZT formation of 85%.

Tested on: not listed separately
Assay: Therapeutic index of IC50 to EC50
Conditions: read-out: TI
How it was run: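 TI = IC50/EC50, both from the NCI CEM cell screen. IC50 is the drug concentration giving 50% survival of uninfected untreated controls. EC50 is the concentration giving 50% survival of HIV-1-infected cells relative to uninfected untreated controls.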
`CC1(Cl)C(=O)NC(=O)N([C@H]2C[C@H](N=[N+]=[N-])[C@@H](CO)O2)C1N=[N+]=[N-]` (some centres not stated) gave a selectivity ratio of 235.
Work on `CO[C@@H]1N(C2CC(N=[N+]=[N-])C(CO)O2)C(=O)NC(=O)[C@@]1(C)I` (some centres not stated) yielded a selectivity ratio of 1250.
For `CO[C@H]1N(C2CC(N=[N+]=[N-])C(CO)O2)C(=O)NC(=O)[C@]1(C)Br` (some centres not stated), the selectivity ratio was 5260.
Compound `CO[C@H]1N([C@H]2C[C@H](N=[N+]=[N-])[C@@H](CO)O2)C(=O)NC(=O)C1(C)Cl` (some centres not stated) has a selectivity ratio of 155.
Work on `CO[C@@H]1N(C2CC(N=[N+]=[N-])C(CO)O2)C(=O)NC(=O)[C@@]1(C)Br` (some centres not stated) yielded a selectivity ratio of 152.
`CO[C@H]1N(C2CC(N=[N+]=[N-])C(CO)O2)C(=O)NC(=O)[C@]1(C)I` (some centres not stated) gave a selectivity ratio of 5900.
`CCO[C@@H]1N(C2CC(N=[N+]=[N-])C(CO)O2)C(=O)NC(=O)[C@@]1(C)Br` (some centres not stated) gave a selectivity ratio of 937.
`CC1(Br)C(=O)NC(=O)N([C@H]2C[C@H](N=[N+]=[N-])[C@@H](CO)O2)C1N=[N+]=[N-]` (some centres not stated) gave a selectivity ratio of under 1.

Species on record: Mus musculus
Assay: In vitro percent of 3''-azido-3''-deoxythymidine (AZT) formed upon incubation with mouse blood for 10 min at 37 degree C
Format: functional
Conditions: not given
How it was run: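 Heparinized mouse blood from cardiac puncture mixed 1:1 by volume with compound (1 mg/mL stock in water). Incubated 10 min at 37 °C, quenched with ice-cold methanol, 10 min on ice, then centrifuged. Supernatant dried under N2 and redissolved in methanol; AZT quantified by HPLC-UV at 230/265 nm.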
For `CO[C@@H]1N(C2CC(N=[N+]=[N-])C(CO)O2)C(=O)NC(=O)[C@@]1(C)Cl` (some centres not stated), the AZT formation was 0%.
In the case of `CO[C@H]1N(C2CC(N=[N+]=[N-])C(CO)O2)C(=O)NC(=O)[C@@]1(C)Cl` (some centres not stated), the AZT formation is reported as 0%.
Work on `CO[C@@H]1N(C2CC(N=[N+]=[N-])C(CO)O2)C(=O)NC(=O)[C@@]1(C)I` (some centres not stated) yielded an AZT formation of 100%.
With `CO[C@H]1N(C2CC(N=[N+]=[N-])C(CO)O2)C(=O)NC(=O)[C@]1(C)Br` (some centres not stated) the AZT formation was 59%.
Work on `CO[C@H]1N(C2CC(N=[N+]=[N-])C(CO)O2)C(=O)NC(=O)[C@]1(C)Cl` (some centres not stated) yielded an AZT formation of 0%.
`CO[C@@H]1N(C2CC(N=[N+]=[N-])C(CO)O2)C(=O)NC(=O)[C@@]1(C)Br` (some centres not stated) showed an AZT formation of 88%.
`CO[C@H]1N(C2CC(N=[N+]=[N-])C(CO)O2)C(=O)NC(=O)[C@]1(C)I` (some centres not stated) showed an AZT formation of 100%.

Species on record: Mus musculus
Assay: In vitro percent of 3''-azido-3''-deoxythymidine (AZT) formed upon incubation with mouse liver homogenate for 30 min at 37 degree C
Format: functional
Conditions: not given
How it was run: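 Livers of three Balb/c mice homogenized in 0.1 M Tris pH 8.2, spun at 49000g for 2 h at 4 °C; supernatant (soluble enzyme fraction) used. Compound (1 mg/mL stock) incubated with the fraction 30 min at 37 °C, mixed with equal volume methanol, centrifuged. Supernatant dried and redissolved; AZT quantified by HPLC, UV 230 and 265 nm.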
Work on `CO[C@@H]1N(C2CC(N=[N+]=[N-])C(CO)O2)C(=O)NC(=O)[C@@]1(C)Cl` (some centres not stated) yielded an AZT formation of 0%.
In the case of `CO[C@H]1N(C2CC(N=[N+]=[N-])C(CO)O2)C(=O)NC(=O)[C@@]1(C)Cl` (some centres not stated), the AZT formation is reported as 0%.
Compound `CO[C@@H]1N(C2CC(N=[N+]=[N-])C(CO)O2)C(=O)NC(=O)[C@@]1(C)I` (some centres not stated) has an AZT formation of 96%.
Work on `CO[C@H]1N(C2CC(N=[N+]=[N-])C(CO)O2)C(=O)NC(=O)[C@]1(C)Br` (some centres not stated) yielded an AZT formation of 26%.
In the case of `CO[C@H]1N(C2CC(N=[N+]=[N-])C(CO)O2)C(=O)NC(=O)[C@]1(C)Cl` (some centres not stated), the AZT formation is reported as 0%.
With `CO[C@@H]1N(C2CC(N=[N+]=[N-])C(CO)O2)C(=O)NC(=O)[C@@]1(C)Br` (some centres not stated) the AZT formation was 44%.
For `CO[C@H]1N(C2CC(N=[N+]=[N-])C(CO)O2)C(=O)NC(=O)[C@]1(C)I` (some centres not stated), the AZT formation was 79%.

Target: Thymidine phosphorylase (Escherichia coli K-12) (UniProt P07650)
Sequence (P07650 whole entry, looked up): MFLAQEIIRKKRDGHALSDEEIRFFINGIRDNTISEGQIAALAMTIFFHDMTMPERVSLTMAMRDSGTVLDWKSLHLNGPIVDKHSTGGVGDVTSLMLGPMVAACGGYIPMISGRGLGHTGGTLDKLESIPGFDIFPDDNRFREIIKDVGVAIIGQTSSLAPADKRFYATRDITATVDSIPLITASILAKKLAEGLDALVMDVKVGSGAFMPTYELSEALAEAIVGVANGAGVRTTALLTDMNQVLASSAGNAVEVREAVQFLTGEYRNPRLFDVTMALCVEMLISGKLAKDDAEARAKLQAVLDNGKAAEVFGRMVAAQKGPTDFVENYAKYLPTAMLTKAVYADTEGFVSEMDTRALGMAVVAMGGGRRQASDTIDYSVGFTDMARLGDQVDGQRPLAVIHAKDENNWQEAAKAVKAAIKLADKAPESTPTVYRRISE
Assay: In vitro percent of phosphorolysis after incubation with Escherichia coli thymidine phosphorylase for 10 min at 37 degree C
Format: functional
Conditions: not given
How it was run: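 E. coli thymidine phosphorylase diluted in 10 mM Tris-HCl pH 7.3 with EDTA, plus 100 mM KH2PO4 pH 7.1 (stock), prewarmed to 37 °C. Substrate added, 10 min at 37 °C, stopped with ice-cold methanol, spun. HPLC-UV at 230 nm tracked substrate loss or appearance of base. Thymidine used as control substrate; each run at least twice.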
With `CO[C@@H]1N(C2CC(N=[N+]=[N-])C(CO)O2)C(=O)NC(=O)[C@@]1(C)Cl` (some centres not stated) the Phosphorolysis was 0%.
`Cc1cn([C@H]2C[C@H](O)[C@@H](CO)O2)c(=O)[nH]c1=O` gave a Phosphorolysis of 72%.
Compound `CO[C@H]1N(C2CC(N=[N+]=[N-])C(CO)O2)C(=O)NC(=O)[C@@]1(C)Cl` (some centres not stated) has a Phosphorolysis of 0%.
`CO[C@@H]1N(C2CC(N=[N+]=[N-])C(CO)O2)C(=O)NC(=O)[C@@]1(C)I` (some centres not stated) gave a Phosphorolysis of 0%.
For `CO[C@H]1N(C2CC(N=[N+]=[N-])C(CO)O2)C(=O)NC(=O)[C@]1(C)Br` (some centres not stated), the Phosphorolysis was 0%.
With `CO[C@H]1N(C2CC(N=[N+]=[N-])C(CO)O2)C(=O)NC(=O)[C@]1(C)Cl` (some centres not stated) the Phosphorolysis was 0%.
In the case of `CO[C@@H]1N(C2CC(N=[N+]=[N-])C(CO)O2)C(=O)NC(=O)[C@@]1(C)Br` (some centres not stated), the Phosphorolysis is reported as 0%.
For `CO[C@H]1N(C2CC(N=[N+]=[N-])C(CO)O2)C(=O)NC(=O)[C@]1(C)I` (some centres not stated), the Phosphorolysis was 0%.
`CCO[C@@H]1N(C2CC(N=[N+]=[N-])C(CO)O2)C(=O)NC(=O)[C@@]1(C)Br` (some centres not stated) gave a Phosphorolysis of 0%.
